In ChEMBL document CHEMBL2150909, “Imidazo[1,2-a]pyridines: orally active positive allosteric modulators of the metabotropic glutamate 2 receptor” (J Med Chem, 2012):

Assays:
[1] = Metabolic stability of human liver microsomes assessed as compound metabolized at 5 uM after 15 mins; type: ADME, Microsome; details: read-out: Drug metabolism
Outline: (§1)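 Test compound at 5 μM incubated 15 min with rat or human liver microsomes; read-out is percent of compound metabolized.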

[2] = molecular target: T1, Metabotropic glutamate receptor 2 (Homo sapiens, UniProt Q14416); test: Agonist activity at human mGlu 2 expressed in CHO cells by PAM assay relative to glutamate; type: functional, cell-based
Outline: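 The assay measured [35S]GTPγS binding to membranes from CHO cells expressing human mGluR2. Cells were butyrate-stimulated (5 mM, 24 h) before membranes were prepared. Membranes were preincubated for 30 min at 30 °C in HEPES pH 7.4 buffer (NaCl, MgCl2, 50 μM GDP) with compound (0.3 nM–50 μM, 11 concentrations) plus EC25 glutamate. [35S]GTPγS (0.1 nM final) was then added for 30 min at 30 °C. Bound label was collected by filtration and counted. Runs were done at least in triplicate with duplicate points, and a four-parameter logistic fit gave the values.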
Target sequence in this assay (Q14416 19-872 limits assumed): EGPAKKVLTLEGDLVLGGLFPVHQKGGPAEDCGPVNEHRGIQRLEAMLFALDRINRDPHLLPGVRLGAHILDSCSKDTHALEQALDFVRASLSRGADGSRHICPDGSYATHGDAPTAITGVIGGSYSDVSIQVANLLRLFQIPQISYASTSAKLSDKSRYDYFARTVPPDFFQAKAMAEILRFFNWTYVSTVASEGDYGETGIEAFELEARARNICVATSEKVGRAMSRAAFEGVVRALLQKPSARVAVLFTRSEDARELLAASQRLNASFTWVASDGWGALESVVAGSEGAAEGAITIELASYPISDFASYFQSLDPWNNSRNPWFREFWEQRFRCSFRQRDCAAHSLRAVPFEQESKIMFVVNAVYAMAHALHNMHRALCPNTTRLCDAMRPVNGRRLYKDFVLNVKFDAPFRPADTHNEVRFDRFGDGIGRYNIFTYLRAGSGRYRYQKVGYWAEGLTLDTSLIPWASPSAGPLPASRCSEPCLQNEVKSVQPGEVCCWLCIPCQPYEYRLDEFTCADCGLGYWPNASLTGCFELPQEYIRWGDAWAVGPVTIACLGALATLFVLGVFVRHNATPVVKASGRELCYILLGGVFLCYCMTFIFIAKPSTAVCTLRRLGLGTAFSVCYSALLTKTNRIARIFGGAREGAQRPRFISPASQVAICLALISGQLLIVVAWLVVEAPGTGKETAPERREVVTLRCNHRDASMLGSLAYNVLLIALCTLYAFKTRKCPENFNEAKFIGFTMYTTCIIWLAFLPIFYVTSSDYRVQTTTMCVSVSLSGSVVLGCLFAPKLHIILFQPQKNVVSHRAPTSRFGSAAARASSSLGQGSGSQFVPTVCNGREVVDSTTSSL

[3] = Metabolic stability of Sprague-Dawley rat liver microsomes assessed as compound metabolized at 5 uM after 15 mins; type: ADME, Microsome; details: read-out: Drug metabolism; outline: as §1
[4] = Plasma concentration in SPF Swiss mouse at 10 mg/kg, sc after 4 hrs; type: ADME, organism-based; design: dose 10 mg/kg, route subcutaneous
Outline: (§2)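 Male Swiss SPF mice dosed subcutaneously at 10 mg/kg in 20% HP-β-CD, pH 4. Brain levels measured in ng/g and plasma levels in ng/mL at the stated time, with brain/plasma ratio; geometric mean of at least two runs ± SEM.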

[5] = Plasma concentration in SPF Swiss mouse at 10 mg/kg, sc after 2 hrs; type: ADME, organism-based; design: dose 10 mg/kg, route subcutaneous; outline: as §2
[6] = Ratio of drug level in brain to plasma of SPF Swiss mouse at 10 mg/kg, sc after 4 hrs; type: ADME, organism-based; design: dose 10 mg/kg, route subcutaneous; details: read-out: BPR
Outline: (§3)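 Male Swiss SPF mice, single subcutaneous dose of 10 mg/kg in 20% HP-β-CD at pH 4. Brain levels (ng/g) and plasma levels (ng/mL) measured at the stated time after dosing; brain-to-plasma ratio taken from these. Geometric mean of at least two runs ± SEM.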

[7] = AUC (0 to infinity) in Sprague-Dawley rat at 10 mg/kg, po and 2.5 mg/kg, iv; type: ADME, organism-based; details: plasma
Outline: (§4)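 Rat PK: compounds formulated in 20% HP-β-CD at pH 4 and given orally and intravenously. Values are geometric means of at least two runs ± SEM.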

[8] = Drug uptake in SPF Swiss mouse brain at 10 mg/kg, sc after 1 hr; type: ADME, organism-based; design: dose 10 mg/kg, route subcutaneous; details: read-out: Drug uptake; outline: as §2
[9] = Cmax in Sprague-Dawley rat at 10 mg/kg, po and 2.5 mg/kg, iv; type: ADME, organism-based; details: in vivo; outline: as §4
[10] = Oral bioavailability in Sprague-Dawley rat at 10 mg/kg; type: ADME, organism-based; details: in vivo
Outline: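 Male Sprague-Dawley rats given 10 mg/kg orally and/or 1.25 mg/kg intravenously; compound formulated in 20% HP-β-CD at pH 4. Cmax, tmax, AUC0−inf, t1/2, clearance and oral bioavailability F derived from plasma levels; geometric mean of at least two runs ± SEM.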

[11] = Plasma concentration in SPF Swiss mouse at 10 mg/kg, sc after 1 hr; type: ADME, organism-based; design: dose 10 mg/kg, route subcutaneous; outline: as §2
[12] = Tmax in Sprague-Dawley rat at 10 mg/kg, po and 2.5 mg/kg, iv; type: ADME, organism-based; details: in vivo; outline: as §4
[13] = Ratio of drug level in brain to plasma of SPF Swiss mouse at 10 mg/kg, sc after 1 hr; type: ADME, organism-based; design: dose 10 mg/kg, route subcutaneous; details: read-out: BPR; outline: as §3
[14] = Drug uptake in SPF Swiss mouse brain at 10 mg/kg, sc after 4 hrs; type: ADME, organism-based; design: dose 10 mg/kg, route subcutaneous; details: read-out: Drug uptake; outline: as §2
[15] = Half life in Sprague-Dawley rat at 10 mg/kg, po and 2.5 mg/kg, iv; type: ADME, organism-based; details: in vivo; outline: as §4
[16] = Clearance in Sprague-Dawley rat at 10 mg/kg, po and 2.5 mg/kg, iv; type: ADME, organism-based; details: in vivo
[17] = Ratio of drug level in brain to plasma of SPF Swiss mouse at 10 mg/kg, sc after 2 hrs; type: ADME, organism-based; design: dose 10 mg/kg, route subcutaneous; details: read-out: BPR; outline: as §3
[18] = molecular target: T1, Metabotropic glutamate receptor 2; test: Agonist activity at human mGlu 2 expressed in CHO cells assessed as [35S]GTPgammaS binding by liquid scintillation analysis; type: functional, cell-based
Outline: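 Membranes from butyrate-stimulated (5 mM, 24 h) CHO cells expressing human mGlu2. Preincubated 30 min at 30 °C in HEPES pH 7.4 with NaCl, MgCl2, 50 μM GDP and saponin; modulator 0.3 nM–50 μM, no added glutamate. [35S]GTPγS 0.1 nM final, 30 min at 30 °C, filtered, scintillation counted. Nonspecific binding defined with cold GTP; 11 concentrations in duplicate, ≥3 curves.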
Target sequence in this assay (Q14416 whole entry): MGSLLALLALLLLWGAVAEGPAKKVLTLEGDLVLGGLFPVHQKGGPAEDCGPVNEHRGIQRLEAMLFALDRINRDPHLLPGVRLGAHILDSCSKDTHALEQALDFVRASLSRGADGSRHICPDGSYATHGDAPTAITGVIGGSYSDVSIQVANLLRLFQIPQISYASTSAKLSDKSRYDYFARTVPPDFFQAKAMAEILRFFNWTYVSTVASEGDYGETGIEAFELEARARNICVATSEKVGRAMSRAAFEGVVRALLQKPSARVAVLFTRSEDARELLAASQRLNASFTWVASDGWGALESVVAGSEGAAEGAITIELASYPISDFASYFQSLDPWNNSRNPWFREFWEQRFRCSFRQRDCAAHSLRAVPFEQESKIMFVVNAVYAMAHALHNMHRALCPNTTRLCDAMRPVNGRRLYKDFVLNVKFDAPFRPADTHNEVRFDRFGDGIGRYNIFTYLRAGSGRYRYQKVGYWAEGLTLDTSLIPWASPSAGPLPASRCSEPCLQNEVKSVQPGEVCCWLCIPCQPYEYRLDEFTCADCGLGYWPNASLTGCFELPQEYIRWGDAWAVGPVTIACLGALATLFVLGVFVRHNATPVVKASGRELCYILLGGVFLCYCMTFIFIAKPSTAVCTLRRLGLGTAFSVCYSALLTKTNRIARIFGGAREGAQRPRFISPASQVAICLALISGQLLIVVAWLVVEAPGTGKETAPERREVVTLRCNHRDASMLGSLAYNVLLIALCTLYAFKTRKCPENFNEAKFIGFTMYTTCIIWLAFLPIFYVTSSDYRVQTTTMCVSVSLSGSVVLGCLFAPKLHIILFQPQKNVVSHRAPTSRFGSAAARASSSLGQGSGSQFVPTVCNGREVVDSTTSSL

[19] = Drug uptake in SPF Swiss mouse brain at 10 mg/kg, sc after 2 hrs; type: ADME, organism-based; design: dose 10 mg/kg, route subcutaneous; details: read-out: Drug uptake; outline: as §2

| metabolised at 0.25 h, 5 µM [1] | Emax [2] | metabolised at 0.25 h, 5 µM [3] | EC50 [18] | SMILES | other results |
| --- | --- | --- | --- | --- | --- |
| 45% | 232% | 100% | 1660 nM | N#Cc1c(-c2ccc3c(c2)OCCN3)ccn2c(CC(F)(F)F)cnc12 |  |
|  | 105% |  |  | N#Cc1c(-c2ccc3c(c2)OCCNC3)ccn2c(CC(F)(F)F)cnc12 |  |
| 28% | 154% | 55% |  | Cn1ccc2cc(-c3ccn4c(CC(F)(F)F)cnc4c3C#N)ccc21 |  |

The next lines start with the compound.

| SMILES | metabolised at 0.25 h, 5 µM [1] | Emax [2] | metabolised at 0.25 h, 5 µM [3] | EC50 [18] | other results |
| --- | --- | --- | --- | --- | --- |
| N#Cc1c(-c2ccc(NC3CCOCC3)c(Cl)c2)ccn2c(CC(F)(F)F)cnc12 | 21% | 307% | 36% |  |  |
| N#Cc1c(-c2ccc3c(ccn3[C@H]3CC[C@H](O)CC3)c2)ccn2c(CC(F)(F)F)cnc12 | 4% | 237% | 15% | 330 nM | concentration at 4 h [4]: 3860 ng/mL; concentration at 2 h [5]: 4500 ng/mL; Kp at 4 h [6]: 0.1; AUC(0-inf) [7]: 7520 ng·h/mL; concentration at 1 h [8]: 322 ng/g; Cmax [9]: 1060 ng/mL; bioavailability [10]: 50%; concentration at 1 h [11]: 4170 ng/mL; Tmax [12]: 1.7 h; Kp at 1 h [13]: 0.1; concentration at 4 h [14]: 280 ng/g; half-life [15]: 2.8 h; clearance [16]: 11.7 mL/min/kg; Kp at 2 h [17]: 0.1; concentration at 2 h [19]: 469 ng/g |
| FC(F)(F)Cc1cnc2c(Cl)c(-c3cc(Cl)c4c(ccn4CC4CC4)c3)ccn12 | 1% | 193% | 70% |  |  |
| N#Cc1c(-c2ccc3c(ccn3CC3CC3)c2)ccn2c(CC(F)(F)F)cnc12 | 24% | 230% | 40% | 190 nM |  |
